In data set [1] the test system is Mycobacterium scrofulaceum. Kind of data set: Potency index, ratio of isoniazid MIC to test compound MIC for antibacterial activity against Mycobacterium scrofulaceum assessed as inhibition of microbial growth incubated for 1 week by MABA method. The class given is functional. The settings on record: time 1 weeks.
The subject of data set [2] is Staphylococcus epidermidis. Kind of data set: Antibacterial activity against Staphylococcus epidermidis ATCC 35984/RP62A assessed as bacterial growth inhibition measured after 18 hrs by two-fold serial microdilution method. The class given is functional. Summed up: (§1)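 Two-fold serial broth microdilution in MH II medium following modified CLSI procedures. Compounds were dissolved in DMSO and diluted in medium to at most 1% solvent, tested from 0.03125 to 512 μg/ml. Final inoculum 10^6 CFU/ml. MIC was taken as the lowest concentration with no visible growth after 18 h at 35 °C.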
In general terms: Broth dilution looks for growth in wells or tubes with falling amounts of substance.

Data set [3] has as its system Staphylococcus aureus. Kind of data set: Antibacterial activity against Staphylococcus aureus ATCC 6538 assessed as bacterial growth inhibition measured after 18 hrs by two-fold serial microdilution method. The class given is functional. In short, it runs like this: as §1
Data set [4] relates to Staphylococcus epidermidis. Kind of data set: Antibacterial activity against Staphylococcus epidermidis ATCC 12228 assessed as bacterial growth inhibition measured after 18 hrs by two-fold serial microdilution method. The class given is functional. In short, it runs like this: as §1
The subject of data set [5] is Mycobacterium tuberculosis. Kind of data set: Antitubercular activity against Mycobacterium tuberculosis Spec.192 assessed as inhibition of microbial growth incubated for 1 week by MABA method. Type of data set: functional. The settings on record: Mycobacterium tuberculosis, 192, 168 h; time 1 weeks. Summed up: (§2)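 Microplate Alamar Blue assay in Middlebrook 7H9 broth with 10% OADC. Inoculum from fresh LJ culture was adjusted to McFarland 1 and diluted 1:20. DMSO stocks were two-fold serially diluted to final 0.125–512 µg/ml, with growth and sterile controls. Plates ran 1 week at 37 °C, then Alamar blue was added for 24 h. MIC is the lowest concentration preventing the blue-to-pink change.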
A general note: Alamar Blue is a resazurin reagent that responds to reducing activity.

For data set [6], the system named is Mycobacterium intracellulare. Kind of data set: Antimycobacterial activity against Mycobacterium intracellulare assessed as inhibition of microbial growth incubated for 1 week by MABA method. The settings on record: 168 h, time 1 weeks. The class given is functional. In short, it runs like this: (§3)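 Microplate Alamar Blue assay using two-fold serial microdilution in Middlebrook 7H9 broth with 10% OADC, compounds 0.125–512 µg/ml from DMSO stocks. Inoculum came from fresh LJ culture, was adjusted to McFarland 1 and diluted 1:20. Plates were incubated 1 week at 37 °C, Alamar blue was added and plates were re-incubated 24 h. MIC was the lowest concentration preventing the blue-to-pink change. Each plate carried growth and sterile controls.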

The test system of data set [7] is HaCaT. Kind of data set: Cytotoxicity against human HaCaT cells assessed as reduction in cell viability at 100 uM measured after 72 hrs by MTT assay. Type of data set: cell-based. Summed up:
(§4)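 MTT viability assay on cells grown in DMEM with 10% heat-inactivated FBS, penicillin/streptomycin and 20 mM HEPES at 37 °C/5% CO2. Cells were seeded at 1×10^4 per well and allowed to adhere for 24 h, then the medium was refreshed. Compounds were added at 20–140 μM for 72 h at 37 °C, followed by MTT (0.5 mg/mL in serum-free medium) for 4 h. Untreated cells served as control. IC50 is the concentration giving 50% growth inhibition versus control.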
For orientation: Formazan colour is commonly taken as a measure of viable cells.

The subject of data set [8] is Pseudomonas aeruginosa. Kind of data set: Antibacterial activity against Pseudomonas aeruginosa NCTC 6749 assessed as bacterial growth inhibition measured after 18 hrs by two-fold serial microdilution method. Type of data set: functional. In short, it runs like this:
as §1

In the next data set the test system is Mycobacterium kansasii. Kind of data set: Antibacterial activity against Mycobacterium kansasii assessed as inhibition of microbial growth incubated for 1 week by MABA method. The class given is functional. The settings on record: 168 h, time 1 weeks. Summed up:
as §3

Another data set has as its system Proteus vulgaris. Kind of data set: Antibacterial activity against Proteus vulgaris NCTC 4635 assessed as bacterial growth inhibition measured after 18 hrs by two-fold serial microdilution method. Type of data set: functional. In short, it runs like this: as §1
Data set [9] relates to Mycobacterium scrofulaceum. Kind of data set: Antibacterial activity against Mycobacterium scrofulaceum assessed as inhibition of microbial growth incubated for 1 week by MABA method. Conditions: 168 h, time 1 weeks. Type of data set: functional. Summed up: as §3
In data set [10] the test system is HaCaT. Kind of data set: Cytotoxicity against human HaCaT cells assessed as reduction in cell viability measured after 72 hrs by MTT assay. Type of data set: cell-based. Summed up: as §4
In data set [11] the test system is V79. Kind of data set: Cytotoxicity against Chinese Hamster V79 cells assessed as reduction in cell viability measured after 72 hrs by MTT assay. Conditions: Cricetulus griseus, V79, 72 h. The class given is cell-based. In short, it runs like this:
as §4

Data set [12] relates to Mycolicibacterium fortuitum. Kind of data set: Antibacterial activity against Mycobacterium fortuitum assessed as inhibition of microbial growth incubated for 1 week by MABA method. Type of data set: functional. The settings on record: 168 h, time 1 weeks. Summed up:
as §3

Data set [13] concerns Staphylococcus aureus. Kind of data set: Antibacterial activity against Staphylococcus aureus NCTC 4163 assessed as bacterial growth inhibition measured after 18 hrs by two-fold serial microdilution method. The class given is functional. In short, it runs like this: as §1
The test system of the next data set is Mycobacterium xenopi. Kind of data set: Antibacterial activity against Mycobacterium xenopi assessed as inhibition of microbial growth incubated for 1 week by MABA method. Conditions: 168 h, time 1 weeks. The class given is functional. Summed up:
as §3

For another data set, the system named is Klebsiella pneumoniae. Kind of data set: Antibacterial activity against Klebsiella pneumoniae ATCC 10031 assessed as bacterial growth inhibition measured after 18 hrs by two-fold serial microdilution method. Type of data set: functional. Summed up: as §1
The subject of data set [14] is Staphylococcus epidermidis. Kind of data set: Antibacterial activity against Staphylococcus epidermidis ATCC 1457 assessed as bacterial growth inhibition measured after 18 hrs by two-fold serial microdilution method. The class given is functional. Summed up:
as §1

The test system of data set [15] is Pseudomonas aeruginosa. Kind of data set: Antibacterial activity against Pseudomonas aeruginosa PAO1 assessed as bacterial growth inhibition measured after 18 hrs by two-fold serial microdilution method. Type of data set: functional. In short, it runs like this:
as §1

Data set [16] concerns Mycobacterium tuberculosis. Kind of data set: Antitubercular activity against Mycobacterium tuberculosis H37Rv ATCC 25618 assessed as inhibition of microbial growth incubated for 1 week by MABA method. The settings on record: H37Rv ATCC 25618, 168 h, time 1 weeks. The class given is functional. In short, it runs like this:
as §2

The subject of data set [17] is V79. Kind of data set: Cytotoxicity against Chinese Hamster V79 cells assessed as reduction in cell viability at 100 uM measured after 72 hrs by MTT assay. Conditions: v79, 72 h. Type of data set: cell-based, Cricetulus griseus. In short, it runs like this:
as §4

A further data set deals with Mycobacterium avium. Kind of data set: Antimycobacterial activity against Mycobacterium avium assessed as inhibition of microbial growth incubated for 1 week by MABA method. The class given is functional. Conditions: 168 h, time 1 weeks. In short, it runs like this:
as §2

The test system of the next data set is Escherichia coli. Kind of data set: Antibacterial activity against Escherichia coli ATCC 25922 assessed as bacterial growth inhibition measured after 18 hrs by two-fold serial microdilution method. Type of data set: functional. Summed up: as §1

In brackets after ≈: the same amount, converted by molar mass.

A word on the MIC: it is the lowest concentration that inhibits growth of the organism. As a reminder, the IC50 is the concentration that inhibits the measured activity by half.

Turning to `COc1ccc(Nc2nnnn2-c2ccc(Cl)cc2)cc1`, the Ratio in data set [1] turned out to be 4. In addition, the MIC is 256 µg/mL (≈ 848 µM) in [2]; more than 256 µg/mL with Staphylococcus aureus [3]; 256 µg/mL (≈ 848 µM) in data set [4]; 8 µg/mL in data set [5]; 128 µg/mL in data set [6]; more than 256 µg/mL in the data set with Pseudomonas aeruginosa [8]. Besides, the MIC in the data set with Mycobacterium kansasii was 512 µg/mL; with Proteus vulgaris, more than 256 µg/mL; in data set [9] it was 16 µg/mL; in data set [12] it was more than 512 µg/mL; in the data set with Staphylococcus aureus [13] it was 256 µg/mL (≈ 848 µM); with Mycobacterium xenopi, 128 µg/mL. Further, the minimum inhibitory concentration (MIC) in the data set with Klebsiella pneumoniae is more than 256 µg/mL; in data set [14], more than 256 µg/mL; with Pseudomonas aeruginosa [15], more than 256 µg/mL; in [16], 8 µg/mL; in the data set on Mycobacterium avium, 256 µg/mL; in the data set with Escherichia coli, more than 256 µg/mL. Further, the Activity result in the data set on HaCaT [7] and in the data set with V79 [17] was “Non-Toxic” each time. Also, the values for the IC50 in the data set on HaCaT [10] and in the data set on V79 [11] were 102 µM and 115 µM, respectively.

The values above are taken from ChEMBL document CHEMBL4680121, “Development of (4-methoxyphenyl)-1H-tetrazol-5-amine regioisomers as a new class of selective antitubercular agents” (Eur J Med Chem, 2020).
